Here are results for 22 compounds from ChEMBL document CHEMBL1914441, “Discovery and optimization of a biphenylacetic acid series of prostaglandin D2 receptor DP2 antagonists with efficacy in a murine model of allergic rhinitis” (Bioorg Med Chem Lett, 2011).

pIC50: −log10 of the molar value. Active and inactive are the calls of the source.

The target in data set [1] is T1, Prostaglandin D2 receptor 2 (Homo sapiens, UniProt Q9Y5Y4).
T1 sequence (Q9Y5Y4 whole entry): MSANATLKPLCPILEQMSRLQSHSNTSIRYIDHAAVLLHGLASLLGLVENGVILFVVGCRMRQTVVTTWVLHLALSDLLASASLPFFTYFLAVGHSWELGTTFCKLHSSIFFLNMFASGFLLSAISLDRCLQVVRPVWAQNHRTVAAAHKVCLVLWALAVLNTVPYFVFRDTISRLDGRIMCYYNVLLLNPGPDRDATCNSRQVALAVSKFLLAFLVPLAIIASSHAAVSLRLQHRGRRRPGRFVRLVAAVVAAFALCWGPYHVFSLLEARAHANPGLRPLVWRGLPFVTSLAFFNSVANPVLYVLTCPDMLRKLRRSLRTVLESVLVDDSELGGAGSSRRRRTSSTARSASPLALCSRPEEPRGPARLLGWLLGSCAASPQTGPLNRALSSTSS
Description: Displacement of [3H]-PGD2 from human prostanoid DP2 receptor expressed in human 293T cells by liquid scintillation counting. The class given is cell-based. The method, boiled down:
(§1)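 Membranes from 293 cells stably expressing human DP2 were incubated with [³H]-PGD₂ across increasing compound concentrations. Membranes were harvested and washed, and bound radioactivity was counted. The IC50 is the concentration giving 50% inhibition of [³H]-PGD₂ binding. The assay was run without and with 0.2% human serum albumin to gauge protein shift. Mean of at least three experiments.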
(In general: Loss of bound radioactivity is the signal in a displacement assay; it reports binding, not function.)

The target in data set [2] is T1, Prostaglandin D2 receptor 2. Description: Displacement of [3H]-PGD2 from human prostanoid DP2 receptor expressed in human 293T cells by liquid scintillation counting in presence of 0.2 % human serum albumin. The class given is cell-based. The method, boiled down:
as §1

Data set [3] deals with T2, Prostaglandin D2 receptor (Homo sapiens, UniProt Q13258).
T2 sequence (Q13258 whole entry): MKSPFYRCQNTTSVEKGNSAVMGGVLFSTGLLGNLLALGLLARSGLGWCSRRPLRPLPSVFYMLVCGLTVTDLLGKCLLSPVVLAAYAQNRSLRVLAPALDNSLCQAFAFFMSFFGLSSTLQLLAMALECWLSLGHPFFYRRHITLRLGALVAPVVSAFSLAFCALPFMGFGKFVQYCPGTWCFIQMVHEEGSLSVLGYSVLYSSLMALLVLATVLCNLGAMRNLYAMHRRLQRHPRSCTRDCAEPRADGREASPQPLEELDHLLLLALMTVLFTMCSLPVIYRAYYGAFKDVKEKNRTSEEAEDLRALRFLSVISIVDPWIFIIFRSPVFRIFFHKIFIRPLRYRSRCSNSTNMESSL
Description: Displacement of [3H]-PGD2 from human DP1 receptor expressed in human platelet membranes. The class given is cell membranes.

The target of data set [4] is T3, Thromboxane A2 receptor (Homo sapiens, UniProt P21731).
T3 sequence (P21731 whole entry): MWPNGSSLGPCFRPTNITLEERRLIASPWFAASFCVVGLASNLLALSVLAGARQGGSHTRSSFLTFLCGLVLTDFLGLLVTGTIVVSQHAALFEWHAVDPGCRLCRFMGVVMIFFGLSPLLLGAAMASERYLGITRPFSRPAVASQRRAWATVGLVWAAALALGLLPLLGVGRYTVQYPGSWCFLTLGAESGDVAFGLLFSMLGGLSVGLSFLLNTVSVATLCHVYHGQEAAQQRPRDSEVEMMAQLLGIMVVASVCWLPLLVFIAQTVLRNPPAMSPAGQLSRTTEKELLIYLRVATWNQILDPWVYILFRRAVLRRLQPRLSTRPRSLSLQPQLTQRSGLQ
Description: Displacement of [3H]-SQ-29,548 from human TP receptor expressed in human platelet membranes. It is filed as cell membranes. In outline:
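TP binding was measured with human platelet membranes and ³H-SQ-29,548 as radioligand.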

Data set [5] addresses Prostacyclin receptor (Homo sapiens, UniProt P43119). Description: Displacement of [3H]-iloprost from human prostanoid IP receptor expressed in human 293T cells membranes. The class given is cell membranes. In outline: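 IP binding was measured with membranes from hIP/293 cells and ³H-iloprost as radioligand.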
Data set [6] addresses Cytochrome P450 3A4 (Homo sapiens, UniProt P08684). Description: Inhibition of human CYP3A4. It is filed as ADME.
Data set [7] concerns the target Cytochrome P450 2C9 (Homo sapiens, UniProt P11712). Description: Inhibition of human CYP2C9. It is filed as ADME.
The target of data set [8] is Cytochrome P450 2D6 (Homo sapiens, UniProt P10635). Description: Inhibition of human CYP2D6. The class given is ADME.
Cytochrome P450 2D6, sequence (P10635 whole entry): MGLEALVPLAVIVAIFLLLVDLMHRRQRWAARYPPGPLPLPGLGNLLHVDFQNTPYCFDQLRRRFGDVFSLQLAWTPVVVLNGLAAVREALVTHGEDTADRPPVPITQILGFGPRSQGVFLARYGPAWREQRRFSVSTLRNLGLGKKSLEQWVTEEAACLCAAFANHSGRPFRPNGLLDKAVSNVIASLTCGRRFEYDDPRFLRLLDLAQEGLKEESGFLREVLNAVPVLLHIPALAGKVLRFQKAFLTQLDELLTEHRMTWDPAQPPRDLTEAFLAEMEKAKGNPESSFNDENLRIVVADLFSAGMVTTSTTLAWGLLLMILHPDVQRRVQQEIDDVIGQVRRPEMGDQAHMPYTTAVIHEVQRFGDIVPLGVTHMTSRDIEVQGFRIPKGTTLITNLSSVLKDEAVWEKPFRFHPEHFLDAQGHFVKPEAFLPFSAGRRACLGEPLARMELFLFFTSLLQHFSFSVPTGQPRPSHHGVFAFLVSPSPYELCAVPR
The target in data set [9] is hERG (KCNH2) (Homo sapiens, UniProt Q12809). Description: Inhibition of human ERG at 10 uM by patch clamp assay. The method, boiled down: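 hERG inhibition was measured by patch clamp, performed by an external contract laboratory.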
hERG (KCNH2), sequence (Q12809 whole entry): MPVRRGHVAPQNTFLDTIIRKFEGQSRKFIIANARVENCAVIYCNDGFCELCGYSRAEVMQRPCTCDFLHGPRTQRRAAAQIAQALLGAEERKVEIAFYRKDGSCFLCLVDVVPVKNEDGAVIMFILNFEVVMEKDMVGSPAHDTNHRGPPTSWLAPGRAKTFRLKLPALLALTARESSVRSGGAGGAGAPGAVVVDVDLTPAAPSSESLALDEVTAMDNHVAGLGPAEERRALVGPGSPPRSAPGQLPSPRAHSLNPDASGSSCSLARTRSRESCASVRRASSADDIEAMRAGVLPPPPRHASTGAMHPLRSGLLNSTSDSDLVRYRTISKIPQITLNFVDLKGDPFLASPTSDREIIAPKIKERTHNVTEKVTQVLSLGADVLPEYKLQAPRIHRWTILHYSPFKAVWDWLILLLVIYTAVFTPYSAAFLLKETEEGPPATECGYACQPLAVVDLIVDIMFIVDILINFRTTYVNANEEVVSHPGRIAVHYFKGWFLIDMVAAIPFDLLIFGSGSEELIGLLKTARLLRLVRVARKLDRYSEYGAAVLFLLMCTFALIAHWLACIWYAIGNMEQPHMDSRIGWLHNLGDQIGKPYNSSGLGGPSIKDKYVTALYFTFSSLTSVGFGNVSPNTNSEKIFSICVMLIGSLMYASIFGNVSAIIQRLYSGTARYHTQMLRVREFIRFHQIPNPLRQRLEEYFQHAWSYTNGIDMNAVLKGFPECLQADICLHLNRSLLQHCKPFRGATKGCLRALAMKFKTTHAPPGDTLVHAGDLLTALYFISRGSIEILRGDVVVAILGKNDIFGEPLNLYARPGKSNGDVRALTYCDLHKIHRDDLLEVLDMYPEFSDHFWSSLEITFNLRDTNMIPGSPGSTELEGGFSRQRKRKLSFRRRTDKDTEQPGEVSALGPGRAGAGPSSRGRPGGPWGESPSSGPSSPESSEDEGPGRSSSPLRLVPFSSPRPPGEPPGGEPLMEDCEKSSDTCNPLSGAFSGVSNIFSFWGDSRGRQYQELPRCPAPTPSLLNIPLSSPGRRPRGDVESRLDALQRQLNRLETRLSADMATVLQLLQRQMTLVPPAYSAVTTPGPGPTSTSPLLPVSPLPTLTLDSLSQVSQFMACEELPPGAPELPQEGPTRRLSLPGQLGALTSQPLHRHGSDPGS
For orientation: Patch clamp records ionic current or voltage across a cell membrane.

A short description of data set [10]: Half life in rat at 2 mg/kg, iv. It is filed as ADME, organism-based. Set-up: dose 2 mg/kg, route intravenous. The following applies: in vivo. In outline:
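Rat dosing used the sodium salt, given IV at 2 mpk in water.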

Data set [11] in a line: Half life in dog at 2 mg/kg, iv and 5 mg/kg, po. The class given is ADME, organism-based, Canis lupus familiaris. The conditions noted are these: in vivo. In outline: (§2)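 Dog dosing used the sodium salt, given IV at 2 mpk in saline and PO at 5 mpk in 0.5% Methocel.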
Data set [12] is described as follows: Oral bioavailability in dog at 5 mg/kg. The following applies: in vivo. It is filed as ADME, organism-based, Canis lupus familiaris. In outline:
as §2

Data set [13] relates to Mus musculus. Description: Antiallergic effect in ovalbumin-sensitized BALB/c mouse allergic rhinitis model assessed as reduction in sneezing symptoms at 10 mg/kg, po administered 1 hr prior to OVA challenge on days 31 and 32 measured for 8 mins immediately after OVA challenge on day 32. It is filed as functional, organism-based. Also on record: dose 10 mg/kg. The method, boiled down: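 Female BALB/c mice sensitized with intraperitoneal OVA (10 µg in Alum) on days 0 and 7, then given nasal OVA challenge. Compound or water vehicle was dosed orally 1 h before challenge on days 31 and 32 only. Sneezing was counted over an 8 min session immediately after the day 32 challenge. n = 4–10 mice per group, means ± SEM, Dunnett's test after ANOVA versus vehicle.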

Data set [14] can be described thus: Oral bioavailability in rat at 10 mg/kg. The conditions noted are these: in vivo.

Cytochrome P450 2C9, sequence (P11712 whole entry): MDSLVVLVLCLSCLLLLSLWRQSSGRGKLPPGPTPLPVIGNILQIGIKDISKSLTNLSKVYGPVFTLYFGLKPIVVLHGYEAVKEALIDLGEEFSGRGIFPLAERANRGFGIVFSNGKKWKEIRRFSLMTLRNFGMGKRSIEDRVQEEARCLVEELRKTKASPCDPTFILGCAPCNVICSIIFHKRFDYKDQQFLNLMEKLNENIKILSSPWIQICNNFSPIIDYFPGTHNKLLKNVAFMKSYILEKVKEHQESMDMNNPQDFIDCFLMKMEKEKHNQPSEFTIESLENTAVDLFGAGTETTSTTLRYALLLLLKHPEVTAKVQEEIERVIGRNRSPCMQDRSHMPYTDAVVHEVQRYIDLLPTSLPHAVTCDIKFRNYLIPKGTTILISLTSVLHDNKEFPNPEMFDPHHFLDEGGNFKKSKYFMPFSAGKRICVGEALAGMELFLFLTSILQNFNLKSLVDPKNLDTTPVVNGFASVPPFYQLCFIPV
Cytochrome P450 3A4, sequence (P08684 whole entry): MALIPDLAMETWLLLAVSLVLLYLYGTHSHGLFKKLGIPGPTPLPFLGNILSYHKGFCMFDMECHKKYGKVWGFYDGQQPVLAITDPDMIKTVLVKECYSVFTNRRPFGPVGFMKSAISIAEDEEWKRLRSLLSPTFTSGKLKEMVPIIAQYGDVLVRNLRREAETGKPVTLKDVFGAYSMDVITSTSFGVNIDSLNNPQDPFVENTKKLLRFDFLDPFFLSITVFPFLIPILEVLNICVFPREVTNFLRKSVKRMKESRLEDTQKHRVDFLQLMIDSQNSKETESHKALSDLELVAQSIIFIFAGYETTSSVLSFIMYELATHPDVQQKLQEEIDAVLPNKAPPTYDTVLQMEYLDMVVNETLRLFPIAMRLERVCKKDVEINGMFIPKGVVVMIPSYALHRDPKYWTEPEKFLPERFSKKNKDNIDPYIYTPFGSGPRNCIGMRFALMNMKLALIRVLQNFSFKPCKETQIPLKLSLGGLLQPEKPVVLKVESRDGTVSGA
Prostacyclin receptor, sequence (P43119 whole entry): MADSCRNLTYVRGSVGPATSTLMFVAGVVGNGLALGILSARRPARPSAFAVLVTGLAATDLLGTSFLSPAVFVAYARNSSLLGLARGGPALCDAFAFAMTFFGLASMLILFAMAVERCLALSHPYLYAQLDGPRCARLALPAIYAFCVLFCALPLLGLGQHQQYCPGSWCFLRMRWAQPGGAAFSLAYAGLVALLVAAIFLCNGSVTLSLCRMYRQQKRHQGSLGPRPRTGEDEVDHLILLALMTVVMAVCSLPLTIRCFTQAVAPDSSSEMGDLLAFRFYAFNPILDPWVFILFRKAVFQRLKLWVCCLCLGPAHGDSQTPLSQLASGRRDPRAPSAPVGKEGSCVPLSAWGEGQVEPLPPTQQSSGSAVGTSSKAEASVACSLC

Turning to `C[C@H]1[C@@H](c2ccccc2)OC(=O)N1Cc1cc(C(F)(F)F)ccc1-c1cccc(CCC(=O)O)c1`, the pIC50 in [1] was 5.01; in [2], 4.12.

For `CCN(Cc1cc(C(F)(F)F)ccc1-c1cc(CC(=O)O)ccc1OC)C(=O)OCc1ccc(Cl)cc1`, the pIC50 in data set [1] is 8.52; in data set [2], 8.15; in data set [3] it was 5.40; in [4], 4.95; in data set [5] it was 4.48; in [6], 4.68. Moreover, the results for the pIC50 in data set [7] and in [8] were 4.74 and under 4.52, respectively. Further, at 10 µM the inhibition in [9] was 22%.

As to `COC(=O)N(Cc1ccccc1)Cc1cc(C(F)(F)F)ccc1-c1cc(CC(=O)O)ccc1OC`, the pIC50 in [1] is 8.10; in data set [2] it was 7.51; in data set [3], 4.90; in [4] it was 4.20; in data set [6], under 4.52; in [7] it was under 4.52. The same compound showed a pIC50 in data set [8] of under 4.52. Further, the inhibition at 10 µM in data set [9] came to 1.2%.

As to `CCN(Cc1cc(C(F)(F)F)ccc1-c1cc(CC(=O)O)ccc1OC)C(=O)OCc1ccccc1Cl`, the figures for the pIC50 in data set [1] and in data set [2] were 8.52 and 7.96, respectively.

As for `CCN(Cc1cc(C(F)(F)F)ccc1-c1cc(CC(=O)O)ccc1OC)C(=O)OCc1cccc(Cl)c1`, the pIC50 was 8.70 in [1] and 8.00 in [2].

`CCN(Cc1cc(C(F)(F)F)ccc1-c1cc(CC(=O)O)ccc1OC)C(=O)OCc1cc(F)cc(F)c1`: the pIC50 in data set [1] was 8.52; in data set [2], 7.96.

Take `C[C@H]1[C@@H](c2ccccc2)OC(=O)N1Cc1cc(C(F)(F)F)ccc1-c1ccccc1CC(=O)O`: the pIC50 in data set [1] was 4.39; in data set [2], 4.21.

`COc1ccc(CC(=O)O)cc1-c1ccc(F)cc1CN1C(=O)O[C@H](c2ccccc2)[C@@H]1C`: the pIC50 is 6.44 in [1] and 5.89 in [2].

Regarding `COc1ccc(CC(=O)O)cc1-c1ccc(C(F)(F)F)cc1CN(C(=O)OCc1ccccc1)C1CCCC1`, the pIC50 is 7.96 in data set [1] and 7.28 in [2].

In the case of `COc1ccc(CC(=O)O)cc1-c1ccc(C(F)(F)F)cc1CN(C)C(=O)OCc1ccccc1`, the values for the pIC50 in data set [1] and in data set [2] were 8.40 and 7.74, respectively.

For `COc1ccc(CC(=O)O)cc1-c1ccc(C(F)(F)F)cc1CNC(=O)OCc1ccccc1`, the pIC50 was 7.35 in [1] and 6.62 in data set [2].

As to `COc1ccc(CC(=O)O)cc1-c1ccc(C(F)(F)F)cc1CNCCc1ccccc1`, the pIC50 is 5.47 in data set [1] and 4.96 in data set [2].

For `COc1ccc(CC(=O)O)cc1-c1ccc(C(F)(F)F)cc1CN1C(=O)O[C@H](c2ccccc2)[C@@H]1C`, the pIC50 in data set [1] was 6.74; in data set [2], 5.35; in data set [3] it was 4.50; in data set [4], 4.20; in [6], under 4.52; in [7] it was under 4.52. Besides, the pIC50 in [8] is under 4.52.

In the case of `C[C@H]1[C@@H](c2ccccc2)OC(=O)N1Cc1cc(C(F)(F)F)ccc1-c1cccc(C(=O)O)c1`, the results for the pIC50 in data set [1] and in data set [2] were 4.57 and 4.04, respectively.

`COC(=O)N(CCc1ccccc1)Cc1cc(C(F)(F)F)ccc1-c1cc(CC(=O)O)ccc1OC`: the pIC50 in [1] is 7.62; in data set [2] it was 7.21.

Turning to `COc1ccc(CC(=O)O)cc1-c1ccccc1CN1C(=O)O[C@H](c2ccccc2)[C@@H]1C`, the values for the pIC50 in [1] and in [2] were 6.06 and 5.70, respectively.

As to `CCN(Cc1cc(C(F)(F)F)ccc1-c1cc(CC(=O)O)ccc1OC)C(=O)OC`, the pIC50 in data set [1] is 8.05; in data set [2], 7.80; in data set [3], 4.44; in data set [4] it was 4.17; in data set [6], under 4.52; in data set [7], under 4.52. The compound further showed a pIC50 in [8] of under 4.52. The same compound yielded an inhibition at 10 µM in data set [9] of 5.9%.

In the case of `C[C@H]1[C@@H](c2ccccc2)OC(=O)N1Cc1cc(C(F)(F)F)ccc1-c1ccccc1CCC(=O)O`, the results for the pIC50 in [1] and in [2] were 4.96 and 4.42, respectively.

With `C[C@H]1[C@@H](c2ccccc2)OC(=O)N1Cc1cc(F)ccc1-c1ccc(CC(=O)O)cc1`, the pIC50 in [1] was 6.44; in [2] it was 5.74.

On to `CCN(Cc1cc(C(F)(F)F)ccc1-c1cc(CC(=O)O)ccc1OC)C(=O)OCc1ccccc1`, for which the pIC50 was 5.40 in data set [3]; 4.64 in [4]; 4.25 in data set [5]; 4.74 in data set [6]; 4.74 in [7]; under 4.52 in [8]. For the same compound, the half-life in data set [10] was 8.7 h; in data set [11] it was 7.4 h. The bioavailability came out at 89% in data set [12] and 77% in data set [14]. Moreover, the result in [13] was Active.

With `COc1ccc(-c2cc(CC(=O)O)ccc2OC)c(CN2C(=O)O[C@H](c3ccccc3)[C@@H]2C)c1`, the values for the pIC50 in data set [1] and in [2] were 5.89 and 5.21, respectively.

As for `C[C@H]1[C@@H](c2ccccc2)OC(=O)N1Cc1cc(C(F)(F)F)ccc1-c1cccc(CC(=O)O)c1`, the pIC50 in data set [1] was 6.47; in [2], 5.52.

What is called pIC50 is the negative decadic logarithm of the IC50, by convention in mol/L. As a reminder, the inhibition is the percentage by which the read-out fell short of the control. Low values mean little suppression, high ones strong suppression. For orientation: half-life means the time needed for the level to fall by half in the phase considered. The low end stands for rapid decline, the high end for slow decline. By bioavailability is commonly meant the share of a dose that reaches the circulation, judged against a reference dose that is usually intravenous. A higher bioavailability goes with good availability.
